Results gathered from unrelated publications.
Compare with care: the assays were run in different laboratories.
ART1: ART1 (Homo sapiens, UniProt P52961)
CA9: Carbonic anhydrase 9 (CA9, Homo sapiens, UniProt Q16790)
PADI4: Protein-arginine deiminase type-4 (PADI4, Homo sapiens, UniProt Q9UM07)
GUK1: GUK1 (Homo sapiens, UniProt Q16774)

SMILES | target | test | conditions | endpoint | value
O=C(O)CCc1ccccc1 | Inward rectifier potassium channel 2 (KCNJ2, Homo sapiens, UniProt P63252) | binding, MST |  | Kd | 2110 µM
NC(=O)c1cccnc1 | ART1 | enzyme activity, inhibitor, fluorescence |  | Ki | 8300 µM
CC[C@H](C)[C@H](NC(=O)[C@H](CCC(=O)O)NC(=O)[C@H](CO)NC(=O)[C@@H](NC(=O)[C@@H](N)CO)C(C)C)C(=O)N[C@@H](CCC(N)=O)C(=O)N[C@@H](CC(C)C)C(=O)N[C@@H](CCSC)C(=O)N[C@@H](Cc1cnc[nH]1)C(=O)N[C@@H](CC(N)=O)C(=O)N[C@@H](CC(C)C)C(=O)NCC(=O)N[C@@H](CCCCN)C(=O)N[C@@H](Cc1cnc[nH]1)C(=O)N[C@@H](CC(C)C)C(=O)N[C@@H](CC(N)=O)C(=O)N[C@@H](CO)C(=O)N[C@@H](CCSC)C(=O)N[C@@H](CCC(=O)O)C(=O)N[C@@H](CCCNC(=N)N)C(=O)N[C@H](C(=O)N[C@@H](CCC(=O)O)C(=O)N[C@@H](Cc1c[nH]c2ccccc12)C(=O)N[C@@H](CC(C)C)C(=O)N[C@@H](CCCNC(=N)N)C(=O)N[C@@H](CCCCN)C(=O)N[C@@H](CCCCN)C(=O)N[C@@H](CC(C)C)C(=O)N[C@@H](CCC(N)=O)C(=O)N[C@@H](CC(=O)O)C(=O)N[C@H](C(=O)N[C@@H](Cc1cnc[nH]1)C(=O)N[C@@H](CC(N)=O)C(=O)N[C@@H](Cc1ccccc1)C(N)=O)C(C)C)C(C)C | Albumin (ALB, Bos taurus, UniProt P02769) | binding, BLI |  | Kd | 1.61 µM
N#CSCc1cc(=O)oc2cc(O)ccc12 | CA9 | enzyme activity, inhibitor, stopped-flow |  | Ki | 0.0274 µM
O=C(NCc1cn(-c2ccc([N+](=O)[O-])cc2)nn1)c1ccc(=O)oc1 | CA9 | enzyme activity, inhibitor, stopped-flow |  | Ki | 7.5 µM
Cc1cc(C)nc(Nc2ccc(C(=O)N[C@@H](CCCNC(=N)CCl)C(=O)NCc3ccccc3)cn2)c1 | PADI4 | enzyme activity, inhibitor, fluorescence | with preincubation | IC50 | 1.02 µM
N#CSCCCCOc1ccc2c(-c3ccccc3)cc(=O)oc2c1 | CA9 | enzyme activity, inhibitor, stopped-flow |  | Ki | 0.258 µM
Nc1nc2c(ncn2[C@@H]2O[C@H](COP(=O)(O)O)[C@@H](O)[C@H]2O)c(=O)[nH]1 | GUK1 | binding, ITC |  | Kd | 39 µM
O=C(OCc1cn(-c2ccc(Cl)cc2)nn1)c1ccc(=O)oc1 | CA9 | enzyme activity, inhibitor, stopped-flow |  | Ki | 21.9 µM
CN(C)c1ccc2cc(C(=O)N[C@@H](CCCN=C(N)CCl)C(=O)NCc3ccccc3)ccc2c1 | PADI4 | enzyme activity, inhibitor, fluorescence | with preincubation | IC50 | 2.86 µM
Nc1ncnc2c1ncn2[C@@H]1O[C@H](COP(=O)(O)OP(=O)(O)OC[C@H]2OC(O)[C@H](O)[C@@H]2O)[C@@H](O)[C@H]1O (some centres unmarked) | ART1 | enzyme activity, inhibitor, fluorescence |  | Ki | 4900 µM
Cc1ccc(-n2cc(CNC(=O)c3ccc(=O)oc3)nn2)cc1 | CA9 | enzyme activity, inhibitor, stopped-flow |  | Ki | 14.5 µM
N=C(CCl)NCCC[C@H](NC(=O)c1cnc2cc(Br)ccc2c1)C(=O)NCc1ccccc1 | PADI4 | enzyme activity, inhibitor, fluorescence | with preincubation | IC50 | 0.409 µM
Nc1ncnc2c1ncn2[C@@H]1O[C@H](CO[P@](=O)(O)O[P@](=O)(O)O[P@@](=O)(O)S)[C@@H](O)[C@H]1O | GUK1 | binding, ITC |  | Kd | 40 µM
